What was measured:
Dihydrofolate reductase = biological target: T1, Dihydrofolate reductase (Homo sapiens, UniProt P00374); assay: Inhibition of dihydrofolate reductase(DHFR) enzyme from human leukemic lymphoblasts.
T1 sequence (P00374 whole entry): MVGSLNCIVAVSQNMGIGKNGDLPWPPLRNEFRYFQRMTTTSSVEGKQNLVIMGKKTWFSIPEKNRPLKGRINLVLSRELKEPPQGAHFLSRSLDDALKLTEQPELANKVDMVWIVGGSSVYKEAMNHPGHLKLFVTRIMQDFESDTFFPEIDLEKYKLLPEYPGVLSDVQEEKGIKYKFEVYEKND
In short: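 Spectrophotometric read-out at 340 nm. Enzyme was DHFR purified from human leukemic lymphoblasts (WI-L2/M4).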

L1210 = assay: Inhibitory activity against growth of L1210 murine leukemic cells; assay type: functional, cell-based; settings: Mus musculus
In short: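 Growth inhibition was measured by an adapted tetrazolium salt method after 48-h exposure. Cells were grown in RPMI 1640 with 10% fetal bovine serum plus antibiotics. Results are expressed as IC50.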

[1] = Inhibitory activity against growth of WI-L2 human leukemic cells; settings: WIL2

Compound	IC50 (Dihydrofolate reductase)	IC50 (L1210)	IC50 [1]
NCCCC(NC(=O)c1ccc(NCc2cnc3nc(N)nc(N)c3c2)cc1)C(=O)O (centres undefined)	27 nM	1400 nM	860 nM
NCCCC(NC(=O)c1ccc(NCc2ccc3nc(N)nc(N)c3c2)cc1)C(=O)O (centres undefined)		280 nM	180 nM
NCCCC(NC(=O)c1ccc(NCc2ccc3nc(N)nc(N)c3n2)cc1)C(=O)O (centres undefined)		660 nM	
NCCCC(NC(=O)c1ccc(NCc2ccc3nc(N)nc(O)c3c2)cc1)C(=O)O (centres undefined)	750 nM	> 5000 nM	
NCCCC(NC(=O)c1ccc(NCc2cnc3nc(N)nc(O)c3c2)cc1)C(=O)O (centres undefined)		> 5000 nM	
CN(Cc1cnc2nc(N)nc(N)c2n1)c1ccc(C(=O)NC(CCCNCC(=O)O)C(=O)O)cc1 (centres undefined)	50 nM	1100 nM	4300 nM
NCCCC(NC(=O)c1ccc(NCc2cnc3nc(N)nc(N)c3n2)cc1)C(=O)O (centres undefined)			2600 nM
CN(Cc1cnc2nc(N)nc(N)c2n1)c1ccc(C(=O)NC(CCCN)C(=O)O)cc1 (centres undefined)	160 nM		
